In paper PMC4690987 (Journal of Medicinal Chemistry, 2015):

Columns and labels:
[1] = tested on: HIV-1 NL4-3 strain; assay: Antiviral assay in HIV-1 infected TZM-bl cells; format: cell-based; conditions: for SI HIV-1 strain NL4-3: CC50 value/IC50 value; for antiviral or cytotoxic activity: HIV-1 NL4-3
How it was run: (§1)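 TZM-bl cells (HeLa expressing CD4 and CCR5, with LTR-driven luciferase and β-galactosidase) were seeded at 1 ×10^4 cells/well in DMEM/10% FBS and left to adhere overnight. Cells were infected with HIV-1 NL4-3 or BaL at MOI 0.5, treated with serial dilutions of test compound, and incubated at 37 °C for 48 h. IC50 was taken as 50% inhibition of LTR-luciferase signal. CC50 came from parallel MTT on mock-infected cells. SI = CC50/IC50.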

[2] = Cytotoxicity assay; format: cell-based; conditions: human, uninfected (mock-infected) TZM-bl cells
How it was run: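 Run in parallel with the antiviral assay, under the same conditions but on uninfected TZM-bl cells (1 ×10^4 cells/well, seeded overnight, test compound in serial dilution, 37 °C, 48 h). Viability was read by MTT absorbance. CC50 was the concentration that reduced absorbance of mock-infected cells by 50%.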

[3] = cited from earlier work
[4] = tested on: HIV-1 NL4-3; assay: HIV-1 entry assay; format: cell-based; conditions: TZM-bl cells, virus production at 31 h pi; 2 50–100 nM, AZT 0.5 μg/mL, DS 100 μg/mL
How it was run: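 TZM-bl cells (HeLa stably expressing CD4, CCR5 and HIV-1 LTR-driven luciferase) were grown in DMEM/10% FBS. Cells were seeded at 1 × 10^4 per well and allowed to adhere overnight, then infected with HIV-1 NL4-3 at MOI 0.5 and kept at 37 °C. Test compound or reference agents were added at 0, 1 or 2 h pi. At 31 h cells were PBS-washed and virus production was read as LTR-luciferase RLU.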

[5] = tested on: LTR-IV G4; assay: FRET melting assay; format: binding, HIV-1; conditions: for stabilization (ΔTm, FRET) at 4-fold c-exNDI:DNA molar ratio: 25 °C is the maximum increase measurable, data not shown; for difference in stabilization of LTR-IV G4s vs hTel G4: FRET, equimolar amounts
How it was run: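 Oligonucleotide labelled with FAM at the 5′ end and TAMRA at the 3′ end, 0.25 μM, folded in lithium cacodylate buffer with 100 mM potassium, plus equimolar test compound. After equilibration at 4 °C, FAM emission was followed from 30 to 95 °C at 1 °C/min. Profiles were normalized, and Tm was the temperature at 0.5 normalized fluorescence.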

[6] = tested on: LTR-III G4; assay: ESI-MS competition assay; format: binding, HIV-1; conditions: 2-fold molar excess of compound
How it was run: (§2)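 G4 oligonucleotides heat-denatured and folded overnight at room temperature in 10 mM KCl, 150 mM trimethylammonium acetate pH 6.8. Equimolar pairs of G4s incubated overnight at 4 °C with 2-fold excess test compound, then injected via HPLC into ESI-MS. Binding affinity = bound/(free + bound) ×100, from reconstructed-ion chromatogram areas. Bound includes one or two ligands; free includes K+ adducts.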

[7] = tested on: LTR-IV G4; assay: ESI-MS competition assay; format: binding, HIV-1; conditions: 2-fold molar excess of compound
How it was run: as §2

[8] = tested on: hTel G4; assay: ESI-MS competition assay; format: binding, human; conditions: 2-fold molar excess of compound
How it was run: as §2

[9] = tested on: c-kit2 G4; assay: ESI-MS competition assay; format: binding; conditions: 2-fold molar excess of compound
How it was run: as §2

[10] = tested on: c-myc G4; assay: ESI-MS competition assay; format: binding; conditions: 2-fold molar excess of compound
How it was run: as §2

[11] = target: LTR-IV G4; assay: SPR analysis; set-up: species or system HIV-1; conditions: read-out: KD LTR-IV G4 (SPR); 25 °C, HEPES-KCl buffer, 1:1 binding model
How it was run: (§3)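 5′-biotinylated oligonucleotides folded (95 °C for 5 min, cooled to room temperature), diluted to 30 nM and captured on a streptavidin chip to about 500 RU, with an empty reference cell. Running buffer was 0.01 M HEPES pH 7.4, 0.2 M KCl, 3 mM EDTA. Test compound run at 25–200 nM, 30 μL/min, with 280 s contact and 360 s dissociation. Surface regenerated with 10 mM glycine pH 2.0. Sensorgrams buffer-corrected and fitted to a 1:1 model. At least two independent runs, χ2 below 0.2.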

[12] = tested on: LTR-III G4; assay: Circular dichroism; format: binding, HIV-1; conditions: 4:1 c-exNDI:DNA ratio, label-free oligonucleotide
How it was run: (§4)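 Unlabelled oligonucleotide, final 4 μM, in 10 mM lithium cacodylate pH 7.4 with 100 mM KCl, annealed at 95 °C for 5 min, then cooled gradually to room temperature. Test compound added to a final 16 μM. CD spectra taken at 230–320 nm (5 mm cell, average of 2 scans, buffer-corrected) while heating 20–95 °C at 5 °C/min. Tm calculated by van't Hoff two-state fit.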

[13] = tested on: LTR-IV G4; assay: Circular dichroism; format: binding, HIV-1; conditions: 4:1 c-exNDI:DNA ratio, label-free oligonucleotide
How it was run: as §4

[14] = tested on: hTel G4; assay: Circular dichroism; format: binding, human; conditions: 4:1 c-exNDI:DNA ratio, label-free oligonucleotide
How it was run: as §4

[15] = tested on: LTR-III, LTR-IV, and hTel templates; assay: Taq polymerase stop assay; format: biochemical; conditions: 2 at 3.1–25.0 nM, K+ 100 mM
How it was run: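 A 5′-end-labelled primer was annealed to each template in lithium cacodylate buffer, with or without 100 mM KCl, by heating to 95 °C for 5 min and cooling gradually to room temperature so the templates folded into G4. A template unable to form G4 served as a control. Taq extension was run with or without test compound, and polymerase stop regions were read from the products.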

[16] = target: LTR-III G4; assay: SPR analysis; set-up: species or system HIV-1; conditions: read-out: KD LTR-III G4 (SPR); 25 °C, HEPES-KCl buffer, 1:1 binding model
How it was run: as §3

[17] = target: hTel G4; assay: SPR analysis; set-up: species or system human; conditions: read-out: KD hTel G4 (SPR); 25 °C, HEPES-KCl buffer, 1:1 binding model
How it was run: as §3

[18] = tested on: HIV-1 BaL strain; assay: Antiviral assay in HIV-1 infected TZM-bl cells; format: cell-based
How it was run: as §1

[19] = tested on: HIV-1 LTR promoter; assay: LTR-EGFP reporter assay in HeLa-Tat-III/LTR/d1EGFP cells; format: cell-based; conditions: noncytotoxic concentrations of 2 (62.5–250 nM), 48 h, FACS
[20] = tested on: wt LTR promoter; assay: Luciferase reporter assay in 293T cells; format: cell-based, HIV-1; conditions: increasing amounts of 2, 24 h
How it was run: (§5)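 HEK293T cells, 9 ×10^4 per well, transfected 24 h after seeding with 100 ng of a promoterless Luc2 vector carrying the wt or M4+5 (G4-abolishing double point mutant) HIV-1 LTR. Test compound added 1 h after transfection at various concentrations for 24 h. Luciferase activity measured. Cells lysed in RIPA, and signals normalized to total protein (BCA).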

[21] = tested on: M4 + 5 mutant LTR promoter (non-G4-forming); assay: Luciferase reporter assay in 293T cells; format: cell-based, HIV-1; conditions: increasing amounts of 2, 24 h
How it was run: as §5

Which “SI HIV-1 strain NL4-3” value [1] does the source give for `CN(C)CCCn1c(=O)c2ccc3c(=O)n(CCCN(C)C)c(=O)c4c5[nH]c6cc(C(=O)O)ccc6[nH]c5c(c1=O)c2c34` [Compound 6] here?
Its value is >5.

What about the CC50 [2] of the same molecule?
Its CC50 is > 5 µM.

What about the “pKa of the (CH2)3NHMe2+ moieties” value [3] of the same molecule?
Its value is > 8.1.

Which results are given for `CN(C)CCCNc1cc2c(=O)n(CCCN(C)C)c(=O)c3c4[nH]c5ccccc5[nH]c4c4c(=O)n(CCCN(C)C)c(=O)c1c4c23` [Compound 9]?
SI HIV-1 strain NL4-3 [1]: 2.2; CC50 [2]: 1.76 ± 0.0625 µM

Which “antiviral activity as a function of time of addition (0, 1, 2 h pi)” value [4] does the source give for `Cc1cn([C@H]2C[C@H](N=[N+]=[N-])[C@@H](CO)O2)c(=O)[nH]c1=O` [AZT, Zidovudine] here?
Its value is “maintaining activity from 0 to 2 h pi”.

For `CN(C)CCCn1c(=O)c2ccc3c(=O)n(CCCN(C)C)c(=O)c4c5[nH]c6cc([N+](=O)[O-])ccc6[nH]c5c(c1=O)c2c34` [Compound 4], which “stabilization (ΔTm, FRET) at 4-fold c-exNDI:DNA molar ratio” value [5] is on record?
The value was “above 25 °C”.

And the “binding affinity LTR-III” value ([6]; competing G4s LTR-III/LTR-IV)?
The value was 80.

And the “binding affinity LTR-III” value ([6]; competing G4s LTR-III/kit)?
Its value is 54.

And the “binding affinity LTR-III” value ([6]; competing G4s LTR-III/myc)?
Its value is 51.

And the “binding affinity LTR-IV” value ([7]; competing G4s LTR-III/LTR-IV)?
Its value is 68.

And the “binding affinity LTR-IV” value ([7]; competing G4s LTR-IV/hTel)?
The value was 75.

What about the “binding affinity LTR-IV” value ([7]; competing G4s LTR-IV/kit) of the same molecule?
Its value is 55.

What about the “binding affinity LTR-IV” value ([7]; competing G4s LTR-IV/myc) of the same molecule?
The value was 71.

And the “binding affinity cell G4 (hTel)” value ([8]; competing G4s LTR-III/hTel)?
Its value is 10.

And the “binding affinity cell G4 (hTel)” value ([8]; competing G4s LTR-IV/hTel)?
Its value is 18.

And the “binding affinity cell G4 (kit)” value ([9]; competing G4s LTR-III/kit)?
The value was 18.

What about the “binding affinity cell G4 (kit)” value ([9]; competing G4s LTR-IV/kit) of the same molecule?
Its value is 23.

And the “binding affinity cell G4 (myc)” value ([10]; competing G4s LTR-III/myc)?
The value was 37.

What about the “binding affinity cell G4 (myc)” value ([10]; competing G4s LTR-IV/myc) of the same molecule?
Its value is 45.

And the CC50 [2]?
The CC50 was 0.188 ± 0.00408 µM.

With `C[N+](C)(C)CCCn1c(=O)c2ccc3c(=O)n(CCC[N+](C)(C)C)c(=O)c4c5[nH]c6ccccc6[nH]c5c(c1=O)c2c34.[I-].[I-]` [Compound 10] as the molecule, how does the “stabilization (ΔTm, FRET) at 4-fold c-exNDI:DNA molar ratio” value [5] read?
Its value is “above 25 °C”.

And the “difference in stabilization of LTR-IV G4s vs hTel G4” value [5]?
Its value is ≥ 6 °C.

And the Kd [11]?
Its Kd is 0.0017 µM.

And the “antiviral or cytotoxic activity” value [1]?
Its value is “did not display any antiviral or cytotoxic activity”.

What about the CC50 [2] of the same molecule?
The CC50 was > 5 µM.

Which results are given for `C[N+](C)(C)CCCn1c(=O)c2cc(Br)c3c(=O)n(CCC[N+](C)(C)C)c(=O)c4c5[nH]c6ccccc6[nH]c5c(c1=O)c2c34.[I-].[I-]` [Compound 11]?
stabilization (ΔTm, FRET) at 4-fold c-exNDI:DNA molar ratio [5]: above 25 °C; Kd [11]: 0.0129 µM; antiviral or cytotoxic activity [1]: did not display any antiviral or cytotoxic activity; CC50 [2]: > 5 µM

What does the source list for `CN(C)CCCn1c(=O)c2ccc3c(=O)n(CCCN(C)C)c(=O)c4c5[nH]c6ccccc6[nH]c5c(c1=O)c2c34` [Compound 2]?
stabilization (ΔTm, FRET) at 4-fold c-exNDI:DNA molar ratio [5]: above 25 °C; difference in stabilization of LTR-IV G4s vs hTel G4 [5]: ≥ 6 °C; stabilization of LTR-III G4 by CD [12]: higher than 27 °C; stabilization of LTR-IV G4 by CD [13]: higher than 27 °C; stabilization of hTel G4 by CD [14]: 19.9 °C; Taq polymerase stop site [15]: intense stop site at the most 3′ G tract in each G4-forming template; binding affinity LTR-III ([6]; competing G4s LTR-III/LTR-IV): 71; binding affinity LTR-III ([6]; competing G4s LTR-III/kit): 33; binding affinity LTR-III ([6]; competing G4s LTR-III/myc): 39; binding affinity LTR-IV ([7]; competing G4s LTR-III/LTR-IV): 25; binding affinity LTR-IV ([7]; competing G4s LTR-IV/hTel): 52; binding affinity LTR-IV ([7]; competing G4s LTR-IV/kit): 25; binding affinity LTR-IV ([7]; competing G4s LTR-IV/myc): 25; binding affinity cell G4 (hTel) ([8]; competing G4s LTR-III/hTel): 10; binding affinity cell G4 (hTel) ([8]; competing G4s LTR-IV/hTel): 25; binding affinity cell G4 (kit) ([9]; competing G4s LTR-III/kit): 12; binding affinity cell G4 (kit) ([9]; competing G4s LTR-IV/kit): 9; binding affinity cell G4 (myc) ([10]; competing G4s LTR-III/myc): 45; binding affinity cell G4 (myc) ([10]; competing G4s LTR-IV/myc): 44; Kd [16]: 0.0032 µM; Kd [11]: 0.0061 µM; Kd [17]: 0.0131 µM; SI HIV-1 strain NL4-3 [1]: 40; IC50 ([1]; read-out: IC50 HIV-1 strain NL4-3, MOI 0.5, 48 h, LTR-luciferase signal): 0.0132 ± 0.0001 µM; SI HIV-1 strain BaL ([18]; CC50 value/IC50 value): 14; IC50 ([18]; read-out: IC50 HIV-1 strain BaL, MOI 0.5, 48 h, LTR-luciferase signal): 0.0362 ± 0.0043 µM; CC50 [2]: 0.532 ± 0.0117 µM; antiviral activity as a function of time of addition (0, 1, 2 h pi) [4]: No significant difference in the activity of the compound was observed at the tested times; inhibition of mean EGFP levels (LTR promoter activity) [19]: up to 60%; inhibition of wt LTR luciferase activity [20]: up to 65%; effect on non-G4-forming mutant LTR (M4 + 5) luciferase activity [21]: no effect
